# UBC13 inh: human UBC13 polyubiquitination inhibition | P61088 | UBC13 polyubiquitin chain formation, TR-FRET | inhibition, % at 20 µM | 330,000 tested, 0.47% active | AID 485273; in the data active means inhibition above about 45%, passing the limit was not always enough
# MEKK2 WT-MEK5: raises or lowers MEK5 binding to wildtype human MEKK2 PB1 domain; bead flow cytometry, Alexa488-MEK5 binding to MEKK2 WT; actives lie on both sides; Q9Y2U5; AID 1531; binding response (% of control), % at 10 µM; 290,000 tested, 1.1% active; in the data active means binding response below about 67% or above about 130%
# Apaf-1 inh: human Apaf-1 inhibition; reconstituted apoptosome caspase-3 activity, DEVD-Rh110 fluorescence; inhibition, % at 20 µM; 330,000 tested, 0.71% active; active means inhibition of at least 40% at 20 µM;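 further: plate controls were DMSO wells for no effect and DEVD-CHO caspase inhibitor wells for full effect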
#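 Assay system: Apoptosome proteins | Medium: pH 7.5 Hepes buffer with CHAPS, BSA, DTT | Also added: Cytochrome c and DEVD-Rh110 substrate | Times: 30 min plus 50 min, RT | Detection: Rhodamine 110 fluorescence at Ex 480/Em 540 nm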
# MEKK2 mut-MEK5: signal of MEK5 binding to mutant human MEKK2 PB1 domain; bead flow cytometry, Alexa488-MEK5 binding to MEKK2 mutant; percent response, % at 10 µM; 290,000 tested, 0.35% active; AID 1530; in the data active means percent response above about 24%, passing the limit was not always enough
# MEKK3 PB1 HTS: raises or lowers MEK5 binding to the human MEKK3 PB1 domain; 290,000 tested, 1.4% active; binding response (% of control), % at 10 µM; Q99759; bead-based flow cytometry, Alexa488-MEK5 binding to MEKK3; actives lie on both sides; 0 = blocked by unlabeled MEK5, 100 = vehicle;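 active means binding response more than 3 SD above or below the average of its plate-row segment, actives on both sides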;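 further: Alexa488 bead fluorescence after subtracting the streptavidin-only scavenger bead signal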
# MEKK2wt confirm: raises or lowers MEK5 binding to wildtype human MEKK2, retest. shares compounds with MEKK3 PB1 HTS. bead flow cytometry, Alexa488-MEK5 binding to MEKK2 WT; actives lie on both sides. binding response (% of control), % at 10 µM. 5,900 tested, 2.4% active. AID 1892; in the data active means binding response below about 16% or above about 210%; inactive means in between
# MEKK2mut confirm: signal of MEK5 binding to mutant human MEKK2, retest. percent response, % at 10 µM. 5,900 tested, 2% active. shares compounds with MEKK3 PB1 HTS. AID 1893. bead flow cytometry, Alexa488-MEK5 binding to MEKK2 mutant; in the data active means percent response mostly above about 71%, no sharp cut-off; inactive means mostly below about 38%;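 further: higher means compound restores mutant binding toward wildtype level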
# MEKK3-MEK5 inh: MEKK3-MEK5 PB1 inhibition, single concentration confirmation; 5,900 tested, 1.8% active; shares compounds with MEKK3 PB1 HTS; binding response (% of control), % at 10 µM; bead flow cytometry, Alexa488-MEK5 binding to MEKK3; hits give low values;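 active means binding response below 72% of control, or above a set upper limit, though filed actives all read lower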;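 further: 100% = DMSO only wells and 0% = binding blocked by excess unlabeled MEK5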
# * hit, by the source's call; ? = inconclusive; nt = not tested or not shown; [ ] = another dose, or the depositor's remark. Hits are enriched below; roughly 2.9% of the tested compounds scored in any of these assays.
SMILES,UBC13 inh,MEKK2 WT-MEK5,Apaf-1 inh,MEKK2 mut-MEK5,MEKK3 PB1 HTS,MEKK2wt confirm,MEKK2mut confirm,MEKK3-MEK5 inh
CCN1C(=O)N(CC)C2C1N(CO)C(=O)N2CO (stereo not given),0,117,-3,1,129*,98,1,99
Cc1ccc(OC(=O)C23CC4CC(CC(C4)C2)C3)c(C)n1,7,95,4,-2,96,nt,nt,nt
COc1cc(C(=O)Nc2ccc3nc(N4CCN(C)CC4)cc(C)c3c2)cc(OC)c1OC,4,125,4,11,104,nt,nt,nt
Cc1nnc(NN)n(N)c1=O,-4,100,-13,4,105,nt,nt,nt
COc1ccc2[nH]c(=O)c(CNC3CCCCC3)cc2c1,2,87,-7,-8,78*[inhibitor],91,-14,85
COc1ccc2c(C)cc(SCC#N)nc2c1,6,58*[inhibitor],-12,38*,102,101,-8,103
COc1ccc(C(=O)CSc2nnc3ccc(-c4ccccn4)nn23)cc1,?,62,-13,-27,64,nt,nt,nt
CC(=O)c1ccc2c(c1)N(CCCN1CCC(CCO)CC1)c1ccccc1S2,15,nt,14,nt,nt,nt,nt,nt
Cc1cc(-c2n[nH]c(=S)n2/N=C/c2sccc2C)n[nH]1,-5,107,5,0,148*,104,0,102
COc1cccc(NC(=S)NCCN2CCOCC2)c1,-2,116,4,1,141*,105,9,106
COc1ccc(C(=O)NCc2ccc(-c3nc4ccccc4s3)cc2)cc1,9,100,-7,3,105,nt,nt,nt
N#Cc1nc(-c2ccccc2)oc1NCC1CCCO1 (stereo not given),11,112,2,0,147*,92,-8,96
Cc1ccc(C)n1-c1ccc(C(=O)NCc2ccncc2)cc1,-6,65,7,-15,50*[inhibitor],103,0,103
O=C(NCc1ccco1)c1cccs1,3,84,-21,-11,77*[inhibitor],100,-1,97
Cc1ccc(CNc2nc(N)c([N+](=O)[O-])c(NCc3ccccc3)n2)cc1,-2,96,-5,-1,97,nt,nt,nt
O=C(/N=C1/c2ccccc2CN1c1ccccc1)Nc1ccccc1,12,109,10,1,138*,102,4,103
On1nnc2c3ccccc3c3ccccc3c21,-4,92,9,-14,98,nt,nt,nt
CN(C)CCSc1nc(-c2ccccc2)nc2c1CCC2,9,111,0,1,138*,107,2,103
O=C(NCc1ccco1)C1CC(c2c(Cl)cccc2Cl)=NO1 (stereo not given),-10,98,1,3,98,nt,nt,nt
CC(C)(C)c1ccc(S(=O)(=O)N2CC(C(=O)O)Oc3ccc(Cl)cc32)cc1 (stereo not given),-2,105,7,4,104,nt,nt,nt
Cc1cccc(C2c3[nH]c4ccccc4c3CCN2C(=O)c2cn(C)c3ccccc3c2=O)n1 (stereo not given),-6,46*[inhibitor],5,-14,87,97,-2,102
CN(C)CCNC(=O)Cn1c(=O)c2cccn2c2ccc(F)cc21,-2,108,-5,7,108,nt,nt,nt
COCC(C)n1c(C)cc(C(=O)COC(=O)CNC(=O)c2ccccc2)c1C (stereo not given),-2,106,0,0,131*,102,4,101
COc1ccc(CN2CC(C(=O)N3CC(C)CC(C)C3)CC2=O)cc1 (stereo not given),0,103,1,3,102,nt,nt,nt
CCCCCOP(=O)(c1ccccc1)c1ccccc1,-14,108,7,13,104,nt,nt,nt

# Screens (PubChem BioAssay)
